Measured values taken from PubChem BioAssay AID489000 (The Scripps Research Institute Molecular Screening Center, 2010).
Activity calls are given as the source filed them.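 Rule for the calls: active = IC50 for blocking EBNA-1 binding to its DNA probe at or below 10 µM; inactive = the rest.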

target: Epstein-Barr virus nuclear antigen 1 (EBNA-1) DNA-binding domain; assay: blockers of EBV EBNA-1 DNA binding, IC50 – biochemical, fluorescence polarization, dose response, powder samples, late-stage follow-up (AID 489000); details: Recombinant EBNA-1 DBD, Cy5-DNA fluorescence polarization
Summary of the method: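 Assay system: E. coli-expressed EBNA-1 DBD protein. Medium: Tris pH 7.4 buffer with 200 mM NaCl, DTT, BSA. Schedule: Protein-probe preincubation 30 min, compound exposure 1 h, room temperature. Measured by: fluorescence polarization, 620 nm excitation, 688 nm emission. Measure: percent inhibition between controls, IC50 from four-parameter sigmoidal fit.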

| SMILES | IC50 |
| --- | --- |
| Cc1ccc(C(=O)Nc2nc3cc(F)ccc3s2)cc1C | > 148 µM (inactive) |
| COCCn1c(C)cc(C(=O)CSc2nnnn2-c2ccccc2)c1C | > 148 µM (inactive) |
| CS(=O)(=O)c1ccc2nc(NC(=O)c3cccc(Cl)c3)sc2c1 | > 148 µM (inactive) |
| COc1cccc2sc(NC(=O)c3ccc(C)c(C)c3)nc12 | > 148 µM (inactive) |
| Cc1ccc(C(=O)Nc2nc3ccc(S(C)(=O)=O)cc3s2)cc1 | > 148 µM (inactive) |
| Cc1ccc(C(=O)Nc2nc3cc(Br)ccc3s2)cc1C | > 148 µM (inactive) |
| O=C(CSc1nnnn1-c1ccccc1)c1ccn(CC2CCCO2)c1 (centres undefined) | > 148 µM (inactive) |
| COc1ccc2nc(NC(=O)c3ccc(C)c(C)c3)sc2c1 | > 148 µM (inactive) |
| Cc1ccc(C(=O)Nc2nc3ccc(Br)cc3s2)cc1C | > 148 µM (inactive) |
| Cc1ccccc1C(=O)Nc1nc2ccc(S(C)(=O)=O)cc2s1 | > 148 µM (inactive) |
| Cc1cc(C(=O)CSc2nnnn2-c2ccccc2)c(C)n1C | inactive |
| COc1ccc(C(=O)Nc2nc3ccc(S(C)(=O)=O)cc3s2)cc1 | inactive |
| Cc1cccc(C(=O)Nc2nc3ccc(S(C)(=O)=O)cc3s2)c1 | inactive |
| CS(=O)(=O)c1ccc2nc(NC(=O)c3ccc(Cl)cc3)sc2c1 | inactive |
| CS(=O)(=O)c1ccc2nc(NC(=O)c3ccccc3F)sc2c1 | > 148 µM (inactive) |
| COc1ccccc1C(=O)Nc1nc2ccc(S(C)(=O)=O)cc2s1 | > 148 µM (inactive) |
| COc1ccc2sc(NC(=O)c3ccc(C)c(C)c3)nc2c1 | > 148 µM (inactive) |
| CS(=O)(=O)c1ccc2nc(NC(=O)c3cccc(F)c3)sc2c1 | > 148 µM (inactive) |
| CS(=O)(=O)c1ccc2nc(NC(=O)c3ccccc3Cl)sc2c1 | > 148 µM (inactive) |
| COc1cccc(C(=O)Nc2nc3ccc(S(C)(=O)=O)cc3s2)c1 | inactive |

More lines, now with the values ahead:

| IC50 | SMILES |
| --- | --- |
| > 148 µM (inactive) | Cc1cccc(-n2nnnc2SCC(=O)c2cc(C)n(CC3CCCO3)c2C)c1 (centres undefined) |
| inactive | Cc1cc(C(=O)CSc2nnnn2C2CC2)c(C)n1CC1CCCO1 (centres undefined) |
| > 16.4 µM (inactive) | COc1ccc(-n2nnnc2SCC(=O)c2cc(C)n(CC3CCCO3)c2C)cc1 (centres undefined) |
| > 148 µM (inactive) | Cc1cc(C(=O)CSc2nnnn2-c2ccccc2)c(C)n1Cc1cccs1 |
| > 148 µM (inactive) | Cc1cc(C(=O)CSc2nnnn2-c2cccc(F)c2)c(C)n1CC1CCCO1 (centres undefined) |
| > 148 µM (inactive) | CCn1c(C)cc(C(=O)CSc2nnnn2-c2ccccc2)c1C |
| > 148 µM (inactive) | Cc1cc(C(=O)CSc2nnnn2C)c(C)n1CC1CCCO1 (centres undefined) |
| > 148 µM (inactive) | Cc1ccccc1-n1nnnc1SCC(=O)c1cc(C)n(CC2CCCO2)c1C (centres undefined) |
| > 148 µM (inactive) | Cc1cc(C(=O)CSc2nnnn2-c2ccc(Cl)cc2)c(C)n1CC1CCCO1 (centres undefined) |
